Assay results taken from ChEMBL document CHEMBL1649469, “Pharmacokinetics of nikkomycin Z after single rising oral doses” (Antimicrob Agents Chemother, 2009).

Legend:
[1] = Relative bioavailability based on AUC (0 to infinity) in healthy human at 1500 […], po administered as single dose by HPLC method; type: ADME, organism-based; conditions: in vivo
Outline: (§1)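 Relative bioavailability is AUC0-∞ at the test dose relative to the group's reference dose: 250 mg for group 1 (1,000 and 1,750 mg), 500 mg for group 2 (1,500 and 2,000 mg). Same volunteers, single oral doses, plasma sampling to 72 h and HPLC-UV assay as above.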

[2] = Cmax in healthy human at 500 mg, po administered as single dose measured after 72 hrs by HPLC method; conditions: in vivo
Homo sapiens [3] = experiment: Hepatotoxicity in healthy human assessed as elevated bilirubin level at 1000 […], po administered as single dose after 7 days post dosing; type: toxicity, organism-based; set-up: route oral; conditions: in vivo, 168 h
[4] = Relative bioavailability in healthy human at 1500 to 2000 […], po administered as single dose by HPLC method; type: ADME, organism-based; conditions: in vivo
Outline: (§2)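 Population PK model: one compartment, first-order absorption with lag time, first-order elimination, fitted to plasma HPLC concentrations from single oral doses of 250–2,000 mg in healthy fasting men. F for 250–500 mg was fixed at 1, and doses of 1,500–2,000 mg were assumed to share one F. Posterior predictive check used.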

Homo sapiens [5] = experiment: Hepatotoxicity in healthy human assessed as elevated aspartate transaminase level at 1000 […], po administered as single dose after 72 hrs; type: toxicity, organism-based; set-up: route oral; conditions: in vivo
[6] = AUC (0 to t) in healthy human at 250 mg, po administered as single dose measured after 72 hrs by HPLC method; conditions: plasma
[7] = Terminal half life in healthy human at 1500 mg, po administered as single dose measured after 72 hrs by HPLC method; conditions: in vivo, read-out: beta t1/2 (converted)
[8] = Relative bioavailability based on AUC (0 to infinity) in healthy human at 1750 […], po administered as single dose by HPLC method; type: ADME, organism-based; conditions: in vivo; outline: as §1
Homo sapiens [9] = experiment: Volume of distribution in healthy human at 250 to 2000 […], po administered as single dose by HPLC method; type: ADME, organism-based; set-up: route oral; conditions: in vivo; outline: as §2
[10] = Cmax in healthy human at 1000 mg, po administered as single dose measured after 72 hrs by HPLC method; conditions: in vivo
[11] = AUC (0 to infinity) in healthy human at 1000 mg, po administered as single dose measured after 72 hrs by HPLC method; conditions: plasma
[12] = First-order absorption rate constant in healthy human at 250 to 2000 mg, po administered as single dose by HPLC method; conditions: in vivo
[13] = AUC (0 to infinity) in healthy human at 500 […], po administered as single dose measured after 72 hrs by HPLC method; type: ADME, organism-based; set-up: time infinity, route oral; conditions: plasma
Outline: (§3)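 Healthy fasting male volunteers, two groups of six, each given two of three single oral capsule doses plus a random placebo, with a 2-week washout. About 12 blood samples were taken over 24 h, then at 48 and 72 h. Plasma was assayed by validated HPLC-UV (LLOQ 48 ng/ml). Noncompartmental analysis: Cmax/Tmax observed, AUC0-t* by linear trapezoid, λz from the terminal log-linear phase, AUC0-∞ = AUC0-t* + C*/λz.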

[14] = Tmax in healthy human at […], po administered as single dose measured after 72 hrs by HPLC method; type: ADME, organism-based; set-up: route oral; conditions: in vivo; outline: as §3
[15] = Tmax in healthy human at 1000 […], po administered as single dose measured after 72 hrs by HPLC method; type: ADME, organism-based; set-up: route oral; conditions: in vivo; outline: as §3
[16] = Oral clearance in healthy human at 250 to 2000 […] administered as single dose by HPLC method; type: ADME, organism-based; conditions: in vivo; outline: as §2
[17] = Cmax in healthy human at 1500 mg, po administered as single dose measured after 72 hrs by HPLC method; conditions: in vivo
Homo sapiens [18] = experiment: Toxicity in healthy human assessed as occurrence of dizziness at […], po administered as single dose; type: organism-based; set-up: route oral; conditions: in vivo
[19] = AUC (0 to infinity) in healthy human at 1750 mg, po administered as single dose measured after 72 hrs by HPLC method; conditions: plasma
[20] = AUC (0 to t) in healthy human at 2000 […], po administered as single dose measured after 72 hrs by HPLC method; type: ADME, organism-based; set-up: time < 72 hr, route oral; conditions: plasma; outline: as §3
[21] = AUC (0 to infinity) in healthy human at 1500 mg, po administered as single dose measured after 72 hrs by HPLC method; conditions: plasma
Homo sapiens [22] = experiment: Hepatotoxicity in healthy human assessed as elevated alkaline phosphatase level at 1000 […], po administered as single dose after 48 hrs; type: toxicity, organism-based; set-up: route oral; conditions: in vivo
[23] = Terminal half life in healthy human at 250 mg, po administered as single dose measured after 72 hrs by HPLC method; conditions: in vivo, read-out: beta t1/2 (converted)
[24] = Cmax in healthy human at 1750 mg, po administered as single dose measured after 72 hrs by HPLC method; conditions: in vivo
Homo sapiens [25] = experiment: Toxicity in healthy human assessed as occurrence of headache at […], po administered as single dose; type: organism-based; set-up: route oral; conditions: in vivo
[26] = Cmax in healthy human at 2000 […], po administered as single dose measured after 72 hrs by HPLC method; type: ADME, organism-based; set-up: route oral; conditions: in vivo; outline: as §3
[27] = AUC (0 to infinity) in healthy human at […], po administered as single dose measured after 72 hrs by HPLC method; type: ADME, organism-based; set-up: time infinity, route oral; conditions: plasma; outline: as §3
[28] = AUC (0 to t) in healthy human at 500 mg, po administered as single dose measured after 72 hrs by HPLC method; conditions: plasma
[29] = Tmax in healthy human at 1500 […], po administered as single dose measured after 72 hrs by HPLC method; type: ADME, organism-based; set-up: route oral; conditions: in vivo; outline: as §3
[30] = AUC (0 to t) in healthy human at 1750 […], po administered as single dose measured after 72 hrs by HPLC method; type: ADME, organism-based; set-up: time < 72 hr, route oral; conditions: plasma; outline: as §3
[31] = Terminal half life in healthy human at 1750 mg, po administered as single dose measured after 72 hrs by HPLC method; conditions: in vivo, read-out: beta t1/2 (converted)
[32] = Tmax in healthy human at 2000 mg, po administered as single dose measured after 72 hrs by HPLC method; conditions: in vivo
[33] = Terminal half life in healthy human at 2000 mg, po administered as single dose measured after 72 hrs by HPLC method; conditions: in vivo, read-out: beta t1/2 (converted)
[34] = Terminal half life in healthy human at 1000 mg, po administered as single dose measured after 72 hrs by HPLC method; conditions: in vivo, read-out: beta t1/2 (converted)
[35] = Relative bioavailability in healthy human at 1000 […], po administered as single dose by HPLC method; type: ADME, organism-based; conditions: in vivo; outline: as §2
Homo sapiens [36] = experiment: Absorption time lag in healthy human at 250 to 2000 […], po administered as single dose by HPLC method; type: ADME, organism-based; set-up: route oral; conditions: in vivo; outline: as §2
[37] = Tmax in healthy human at 1750 mg, po administered as single dose measured after 72 hrs by HPLC method; conditions: in vivo
[38] = Cmax in healthy human at 250 mg, po administered as single dose measured after 72 hrs by HPLC method; conditions: in vivo
[39] = AUC (0 to t) in healthy human at 1000 mg, po administered as single dose measured after 72 hrs by HPLC method; conditions: plasma
Homo sapiens [40] = experiment: Hepatotoxicity in healthy human assessed as elevated bilirubin level at 1000 […], po administered as single dose after 72 hrs; type: toxicity, organism-based; set-up: route oral; conditions: in vivo
Homo sapiens [41] = experiment: Hepatotoxicity in healthy human assessed as elevated bilirubin level at 1000 […], po administered as single dose after 48 hrs; type: toxicity, organism-based; set-up: route oral; conditions: in vivo
[42] = AUC (0 to infinity) in healthy human at 2000 mg, po administered as single dose measured after 72 hrs by HPLC method; conditions: plasma
[43] = Relative bioavailability based on AUC (0 to infinity) in healthy human at 2000 […], po administered as single dose by HPLC method; type: ADME, organism-based; conditions: in vivo; outline: as §1
Homo sapiens [44] = experiment: Hepatotoxicity in healthy human assessed as elevated aspartate transaminase level at 1000 […], po administered as single dose after 48 hrs; type: toxicity, organism-based; set-up: route oral; conditions: in vivo
[45] = Tmax in healthy human at 500 […], po administered as single dose measured after 72 hrs by HPLC method; type: ADME, organism-based; set-up: route oral; conditions: in vivo; outline: as §3
[46] = Terminal half life in healthy human at 500 mg, po administered as single dose measured after 72 hrs by HPLC method; conditions: in vivo, read-out: beta t1/2 (converted)
[47] = AUC (0 to t) in healthy human at 1500 […], po administered as single dose measured after 72 hrs by HPLC method; type: ADME, organism-based; set-up: time < 72 hr, route oral; conditions: plasma; outline: as §3
Homo sapiens [48] = experiment: Hepatotoxicity in healthy human assessed as elevated alkaline phosphatase level at 1000 […], po administered as single dose after 72 hrs; type: toxicity, organism-based; set-up: route oral; conditions: in vivo

With `C[C@@H]([C@H](N)C(=O)N[C@H](C(=O)O)[C@H]1O[C@@H](n2ccc(=O)[nH]c2=O)[C@H](O)[C@@H]1O)[C@H](O)c1ccc(O)cn1` [NIKKOMYCIN] the bioavailability [1] was 41%, the Cmax [2] was 3990 ng/mL and the Activity (Homo sapiens [3]) was “Non-toxic”. For the same compound, the bioavailability [4] was 43.9%, the Activity (Homo sapiens [5]) was “Toxic” and the AUC(0-t) at 72 h [6] was 11300 ng·h/mL. It also gave a half-life [7] of 2.21 h, a bioavailability [8] of 47% and a Vd (Homo sapiens [9]) of 41.5 L. The Cmax [10] was 5140 ng/mL, the AUC(0-inf) [11] was 32500 ng·h/mL and the Ka [12] was 0.000113 s⁻¹. It also gave an AUC(0-inf) [13] of 24600 ng·h/mL, a Tmax [14] of 2 h and a Tmax [15] of 4 h. The CL/F [16] was 367 mL/min, the Cmax [17] was 4850 ng/mL and the Activity (Homo sapiens [18]) was “Toxic”. It also gave an AUC(0-inf) [19] of 37900 ng·h/mL, an AUC(0-t) at 72 h [20] of 40200 ng·h/mL and an AUC(0-inf) [21] of 30600 ng·h/mL. For the same compound, the Activity (Homo sapiens [22]) was “Non-toxic”, the half-life [23] was 2.53 h and the Cmax [24] was 6440 ng/mL. The Activity (Homo sapiens [25]) was “Toxic”, the Cmax [26] was 6420 ng/mL and the AUC(0-inf) [27] was 11600 ng·h/mL. It also gave an AUC(0-t) at 72 h [28] of 24300 ng·h/mL, a Tmax [29] of 2 h and an AUC(0-t) at 72 h [30] of 37400 ng·h/mL. The half-life [31] was 2.12 h, the Tmax [32] was 4 h and the half-life [33] was 2.09 h. For the same compound, the half-life [34] was 2.06 h, the bioavailability [35] was 61.6% and the Tlag (Homo sapiens [36]) was 0.695 h. For the same compound, the Tmax [37] was 4 h, the Cmax [38] was 2210 ng/mL and the AUC(0-t) at 72 h [39] was 32100 ng·h/mL. For the same compound, the Activity (Homo sapiens [40]) was “Toxic”, the Activity (Homo sapiens [41]) was “Non-toxic” and the AUC(0-inf) [42] was 40700 ng·h/mL. The bioavailability [43] was 41%, the Activity (Homo sapiens [44]) was “Non-toxic” and the Tmax [45] was 3 h. The half-life [46] was 2.22 h, the AUC(0-t) at 72 h [47] was 30300 ng·h/mL and the Activity (Homo sapiens [48]) was “Toxic”.
